Source: ChEMBL document CHEMBL3751707, “Silicon Incorporated Morpholine Antifungals: Design, Synthesis, and Biological Evaluation” (ACS Med Chem Lett, 2015)
Values after ≈ are worked out from the molar mass of the structure shown.

How the values were obtained:
Candida albicans [1] = test: Antifungal activity against Candida albicans ATCC 24433 after 24 to 36 hrs by broth microdilution method; format: functional, organism-based
How it was run: (§1)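 CLSI broth microdilution against yeasts (M27-A3) and filamentous fungi (M38-A2). Read-outs: IC50 (concentration giving 50% growth inhibition), MIC, and MFC (minimum fungicidal concentration), all in μg/mL. Assay done twice in triplicate.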

Candida albicans [2] = test: Antifungal activity against Candida albicans ATCC 24433 after 72 hrs by broth microdilution method; format: functional; settings: ATCC 24433, 72 h; how it was run: as §1
Candida albicans [3] = test: Antifungal activity against Candida albicans ATCC 10231 after 24 to 36 hrs by broth microdilution method; format: functional, organism-based; how it was run: as §1
Candida albicans [4] = test: Antifungal activity against Candida albicans ATCC 10231 after 72 hrs by broth microdilution method; format: functional; settings: ATCC 10231, 72 h; how it was run: as §1
Cryptococcus neoformans [5] = test: Antifungal activity against Cryptococcus neoformans ATCC 34664 after 24 to 36 hrs by broth microdilution method; format: functional, organism-based; how it was run: as §1
Cryptococcus neoformans [6] = test: Antifungal activity against Cryptococcus neoformans ATCC 34664 after 72 hrs by broth microdilution method; format: functional; settings: ATCC 34664, 72 h; how it was run: as §1
Nakaseomyces glabratus [7] = test: Antifungal activity against Candida glabrata NCYC 388 after 24 to 36 hrs by broth microdilution method; format: functional, organism-based; how it was run: as §1
Nakaseomyces glabratus [8] = test: Antifungal activity against Candida glabrata NCYC 388 after 72 hrs by broth microdilution method; format: functional; settings: NCYC 388, 72 h; how it was run: as §1
Candida tropicalis [9] = test: Antifungal activity against Candida tropicalis ATCC 750 after 24 to 36 hrs by broth microdilution method; format: functional, organism-based; how it was run: as §1
Candida tropicalis [10] = test: Antifungal activity against Candida tropicalis ATCC 750 after 72 hrs by broth microdilution method; format: functional; settings: ATCC 750, 72 h; how it was run: as §1
Aspergillus niger [11] = test: Antifungal activity against Aspergillus niger ATCC 10578 after 48 hrs by broth microdilution method; format: functional, organism-based; settings: ATCC 10578, 48 h; how it was run: as §1
Aspergillus niger [12] = test: Antifungal activity against Aspergillus niger ATCC 10578 after 72 hrs by broth microdilution method; format: functional; settings: ATCC 10578, 72 h; how it was run: as §1
[13] = Toxicity in human RBC assessed as hemolysis upto 128 ug/ml; format: cell-based; settings: erythrocyte
[14] = Toxicity in human RBC assessed as partial hemolysis at 256 ug/ml; format: cell-based; settings: erythrocyte
HEK293 = test: Cytotoxicity against HEK293 cells after 24 hrs by MTT assay; format: cell-based; settings: Homo sapiens, HEK293, 24 h
Candida albicans [15] = test: Effect on sterol profile of Candida albicans ATCC 24433 assessed as squalene level at 0.125 ug/ml for 24 hrs by spectrophotometry (reference value: 7.17 +/- 0.35 %); format: functional
How it was run: (§2)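 C. albicans ATCC 24433 grown with subinhibitory (<MIC) compound concentrations. Cellular sterols extracted. Sterol content read spectrophotometrically by scan at 230–300 nm, and individual intermediates quantified by GC–MS. Values are average % of total sterols from two experiments, with standard error of the mean.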

Candida albicans [16] = test: Effect on sterol profile of Candida albicans ATCC 24433 assessed as cholesta-8,24-dien-3-ol,4-methyl-(3a',4a') level at 0.125 ug/ml for 24 hrs by spectrophotometry (reference value: 7.19 +/- 0.65 %); format: functional; how it was run: as §2
Candida albicans [17] = test: Effect on sterol profile of Candida albicans ATCC 24433 assessed as ergosterol level at 0.125 ug/ml for 24 hrs by spectrophotometry (reference value: 73.34 +/- 2.53 %); format: functional; how it was run: as §2
Candida albicans [18] = test: Effect on sterol profile of Candida albicans ATCC 24433 assessed as cholesta-5,24-dien-3-ol level at 0.125 ug/ml for 24 hrs by spectrophotometry (reference value: 3.58 +/- 0.52 %); format: functional; how it was run: as §2
Candida albicans [19] = test: Effect on sterol profile of Candida albicans ATCC 24433 assessed as ignosterol level at 0.125 ug/ml for 24 hrs by spectrophotometry; format: functional; how it was run: as §2
Candida albicans [20] = test: Effect on sterol profile of Candida albicans ATCC 24433 assessed as lichesterol level at 0.125 ug/ml for 24 hrs by spectrophotometry; format: functional; how it was run: as §2
Candida albicans [21] = test: Effect on sterol profile of Candida albicans ATCC 24433 assessed as ergosterol level at 0.125 ug/ml for 24 hrs by spectrophotometry; format: functional; settings: in the assay text read “ergostenol level” for “ergosterol level”; how it was run: as §2
Candida albicans [22] = test: Effect on sterol profile of Candida albicans ATCC 24433 assessed as squalene level at 0.25 ug/ml for 24 hrs by spectrophotometry (reference value: 7.17 +/- 0.35 %); format: functional; how it was run: as §2
Candida albicans [23] = test: Effect on sterol profile of Candida albicans ATCC 24433 assessed as ergosterol level at 0.25 ug/ml for 24 hrs by spectrophotometry (reference value: 73.34 +/- 2.53 %); format: functional; settings: in the assay text read “by GC-MS” for “by spectrophotometry”; how it was run: as §2
Candida albicans [24] = test: Effect on sterol profile of Candida albicans ATCC 24433 assessed as cholesta-8,24-dien-3-ol,4-methyl-(3a',4a') level at 0.25 ug/ml for 24 hrs by spectrophotometry (reference value: 7.19 +/- 0.65 %); format: functional; settings: in the assay text read “by GC-MS” for “by spectrophotometry”; how it was run: as §2
Candida albicans [25] = test: Effect on sterol profile of Candida albicans ATCC 24433 assessed as cholesta-5,24-dien-3-ol level at 0.25 ug/ml for 24 hrs by spectrophotometry (reference value: 3.58 +/- 0.52 %); format: functional; settings: in the assay text read “by GC-MS” for “by spectrophotometry”; how it was run: as §2
Candida albicans [26] = test: Effect on sterol profile of Candida albicans ATCC 24433 assessed as ignosterol level at 0.25 ug/ml for 24 hrs by spectrophotometry; format: functional; settings: in the assay text read “by GC-MS” for “by spectrophotometry”; how it was run: as §2
Candida albicans [27] = test: Effect on sterol profile of Candida albicans ATCC 24433 assessed as ergosterol level at 0.25 ug/ml for 24 hrs by spectrophotometry; format: functional; settings: in the assay text read “ergostenol level” for “ergosterol level”; how it was run: as §2
[28] = Metabolic stability in mouse liver microsomes after 30 mins by LC-MS/MS analysis; format: ADME; settings: read-out: Stability
How it was run: (§3)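 Test compounds were incubated 30 min with liver microsomes (human or mouse, per line), and values are reported as % metabolic stability after 30 min.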

[29] = Metabolic stability in human liver microsomes after 30 mins by LC-MS/MS analysis; format: ADME; settings: read-out: Stability; how it was run: as §3
[30] = Toxicity in human RBC assessed as hemolysis at 512 ug/ml; format: cell-based, Erythrocyte; settings: red blood cells, read-out: Activity
Candida albicans [31] = test: Effect on sterol profile of Candida albicans ATCC 24433 assessed as ergosta-7,22-dien-3-ol,(3a'22E) level at 0.125 ug/ml for 24 hrs by spectrophotometry; format: functional; how it was run: as §2
Candida albicans [32] = test: Effect on sterol profile of Candida albicans ATCC 24433 assessed as lichesterol level at 0.25 ug/ml for 24 hrs by spectrophotometry; format: functional; settings: in the assay text read “by GC-MS” for “by spectrophotometry”; how it was run: as §2
Candida albicans [33] = test: Effect on sterol profile of Candida albicans ATCC 24433 assessed as ergosta-7,22-dien-3-ol,(3a'22E) level at 0.25 ug/ml for 24 hrs by spectrophotometry; format: functional; settings: in the assay text read “by GC-MS” for “by spectrophotometry”; how it was run: as §2

Compound	IC50 (Candida albicans [1]) [µg/mL]	MIC (Candida albicans [1]) [µg/mL]	MFC (Candida albicans [2]) [µg/mL]	IC50 (Candida albicans [3]) [µg/mL]	MIC (Candida albicans [3]) [µg/mL]	MFC (Candida albicans [4]) [µg/mL]	IC50 (Cryptococcus neoformans [5]) [µg/mL]	MIC (Cryptococcus neoformans [5]) [µg/mL]	MFC (Cryptococcus neoformans [6]) [µg/mL]	IC50 (Nakaseomyces glabratus [7]) [µg/mL]	MIC (Nakaseomyces glabratus [7]) [µg/mL]	MFC (Nakaseomyces glabratus [8]) [µg/mL]	IC50 (Candida tropicalis [9]) [µg/mL]	MIC (Candida tropicalis [9]) [µg/mL]	MFC (Candida tropicalis [10]) [µg/mL]	IC50 (Aspergillus niger [11]) [µg/mL]	MIC (Aspergillus niger [11]) [µg/mL]	MFC (Aspergillus niger [12]) [µg/mL]	Activity [13]	Activity (Candida albicans [15]) [%]	further results
CNC1CCN(CC(C)Cc2ccc([Si](C)(C)C)cc2)CC1 (centres undefined)	1.55 (≈ 4.87 µM)	4 (≈ 12.6 µM)	8 (≈ 25.1 µM)	1 (≈ 3.14 µM)	2 (≈ 6.28 µM)	2 (≈ 6.28 µM)	3.77 (≈ 11.8 µM)	8 (≈ 25.1 µM)	8 (≈ 25.1 µM)	1.63 (≈ 5.12 µM)	2 (≈ 6.28 µM)	4 (≈ 12.6 µM)	5.87 (≈ 18.4 µM)	16 (≈ 50.2 µM)	16 (≈ 50.2 µM)	1.25 (≈ 3.92 µM)	2 (≈ 6.28 µM)	64 (≈ 201 µM)	Non-toxic		Activity [14]: Toxic; IC50 (HEK293): 9.81 µg/mL (≈ 30.8 µM)
CC(Cc1ccc([Si](C)(C)C)cc1)CN1C[C@@H](C)O[C@@H](C)C1 (some centres undefined)	0.043 (≈ 0.135 µM)	0.125 (≈ 0.391 µM)	0.5 (≈ 1.56 µM)	0.25 (≈ 0.782 µM)	0.5 (≈ 1.56 µM)	1 (≈ 3.13 µM)	0.079 (≈ 0.247 µM)	0.125 (≈ 0.391 µM)	2 (≈ 6.26 µM)	0.017 (≈ 0.0532 µM)	0.125 (≈ 0.391 µM)	2 (≈ 6.26 µM)	0.164 (≈ 0.513 µM)	0.5 (≈ 1.56 µM)	64 (≈ 200 µM)	0.5 (≈ 1.56 µM)	2 (≈ 6.26 µM)	256 (≈ 801 µM)	Non-toxic	21.52	Activity (Candida albicans [16]): 5.36%; Activity (Candida albicans [17]): 15.52%; Activity (Candida albicans [18]): 15.34%; Activity (Candida albicans [19]): 7.23%; Activity (Candida albicans [20]): 29.84%; Activity (Candida albicans [21]): 5.19%; Activity (Candida albicans [22]): 13.82%; Activity (Candida albicans [23]): 11.12%; Activity (Candida albicans [24]): 27.78%; Activity (Candida albicans [25]): 0.87%; Activity (Candida albicans [26]): 42.29%; Activity (Candida albicans [27]): 4.12%; remaining at 0.5 h [28]: 6.2%; remaining at 0.5 h [29]: 27.3%; hemolysis at 512 ug/ml [30]: 7%
CCC(C)(C)c1ccc(CC(C)CN2C[C@@H](C)O[C@@H](C)C2)cc1 (some centres undefined) [AMOROLFINE]	0.028 (≈ 0.0882 µM)	1 (≈ 3.15 µM)	8 (≈ 25.2 µM)	0.1 (≈ 0.315 µM)	0.25 (≈ 0.787 µM)	32 (≈ 101 µM)	0.031 (≈ 0.0976 µM)	0.125 (≈ 0.394 µM)	64 (≈ 202 µM)	0.038 (≈ 0.12 µM)	0.125 (≈ 0.394 µM)	32 (≈ 101 µM)	0.173 (≈ 0.545 µM)	0.5 (≈ 1.57 µM)	> 256	0.125 (≈ 0.394 µM)	0.5 (≈ 1.57 µM)	> 256	Non-toxic	22.04	Activity (Candida albicans [31]): 15.28%; Activity (Candida albicans [16]): 12.26%; Activity (Candida albicans [17]): 30.16%; Activity (Candida albicans [18]): 0.44%; Activity (Candida albicans [20]): 8.26%; Activity (Candida albicans [21]): 11.56%; Activity (Candida albicans [22]): 17.08%; Activity (Candida albicans [23]): 6.13%; Activity (Candida albicans [24]): 12.03%; Activity (Candida albicans [26]): 11.11%; Activity (Candida albicans [32]): 32.13%; Activity (Candida albicans [27]): 5.71%; Activity (Candida albicans [33]): 15.81%
